# Assay results taken from ChEMBL document CHEMBL1649277, “Inhibition of herpesvirus replication by 5-substituted 4'-thiopyrimidine nucleosides” (Antimicrob Agents Chemother, 2009).
# What was measured:
# Human alphaherpesvirus 2 [1] = assay: Antiviral activity against 4'-thioIDU-resistant HSV2 infected in HFF after 3 days by plaque reduction assay; assay type: functional, organism-based; conditions: Human alphaherpesvirus 2, 72 h
# How it was run: (§1)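 Confluent HFF monolayers (passage <10) were infected in triplicate wells at 20–30 plaques per well, with 1 h adsorption and rocking every 15 min. Six serial dilutions (top 100 μM) were made in MEM with 2% FBS and pooled human immunoglobulin. Cells were incubated 3 days and stained with crystal violet. Plaques were counted, and EC50 was interpolated from plaque reduction.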
# Human alphaherpesvirus 2 [2] = assay: Antiviral activity against HSV2 MS infected in HFF after 3 days by plaque reduction assay; assay type: functional, organism-based; conditions: Human alphaherpesvirus 2, MS, 72 h
# How it was run: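 Confluent primary HFF monolayers (passage <10), triplicate wells, virus dosed at 20–30 plaques/well. Adsorption was 1 h with rocking every 15 min. Six serial dilutions, top 100 μM, were made in MEM with 2% FBS plus pooled human immunoglobulin. After 3 days, wells were stained with 0.1% crystal violet in 20% methanol and plaques counted microscopically. EC50 was interpolated.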
# Human alphaherpesvirus 2 [3] = assay: Antiviral activity against HSV2 harboring frameshift mutation in TK infected in HFF after 3 days by plaque reduction assay; assay type: functional, organism-based; conditions: Human alphaherpesvirus 2, 72 h; how it was run: as §1
# Human alphaherpesvirus 2 [4] = assay: Selectivity ratio of EC50 for 4'-thioIDU-resistant HSV2 infected in HFF to EC50 for HSV2 MS infected in HFF; assay type: functional
# [5] = Cytotoxicity against HFF after 3 days by MTS assay; assay type: cell-based; conditions: human, HFF cells
# [6] = Selectivity index, ratio of CC50 for HFF to EC50 for HSV2 MS infected in HFF
# HFF = assay: Antiproliferative activity against HFF after 3 days by Coulter counting analysis; assay type: cell-based; conditions: Homo sapiens, 72 h
# How it was run: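 HFF seeded at 2.5 × 10^4 cells/well and allowed 24 h before compound dilutions in growth medium were added. Cells were incubated 72 h at 37°C, detached with trypsin-EDTA, and viable cells counted with a Coulter Counter in triplicate wells. The mean cell number gave the concentration reducing cell number by 50%.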
# Human betaherpesvirus 5 [7] = assay: Antiviral activity against human cytomegalovirus VR4955 harboring UL54 T700A mutant gene infected in HFF after 8 to 10 days by plaque reduction assay; assay type: functional, organism-based; conditions: Human betaherpesvirus 5, VR4955
# How it was run: (§2)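 Plaque reduction in confluent HFF with six serial dilutions (top 100 μM) and no immunoglobulin added. Virus was adsorbed 1 h on triplicate wells. Cells were incubated 8 days, stained with 0.017% neutral red in PBS, and plaques counted. EC50 is the concentration reducing plaque number by 50%.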
# Human betaherpesvirus 5 [8] = assay: Antiviral activity against human cytomegalovirus C8914-6 harboring UL97 I244V, L595F and UL54 L501F mutant gene infected in HFF after 8 to 10 days by plaque reduction assay; assay type: functional, organism-based; conditions: Human betaherpesvirus 5, C8914-6; how it was run: as §2
# Human betaherpesvirus 5 [9] = assay: Antiviral activity against human cytomegalovirus 1117 harboring UL54 K513N mutant gene infected in HFF after 8 to 10 days by plaque reduction assay; assay type: functional, organism-based; conditions: Human betaherpesvirus 5, 1117; how it was run: as §2
# Human betaherpesvirus 5 [10] = assay: Antiviral activity against human cytomegalovirus PFAB300 harboring UL54 L724V mutant gene infected in HFF after 8 to 10 days by plaque reduction assay; assay type: functional, organism-based; conditions: Human betaherpesvirus 5, PFAB300; how it was run: as §2
# Human betaherpesvirus 5 [11] = assay: Antiviral activity against human cytomegalovirus 759D100 harboring deletion mutation in UL97 gene and UL54 A987G mutant gene infected in HFF after 8 to 10 days by plaque reduction assay; assay type: functional, organism-based; conditions: Human betaherpesvirus 5, 759D100; how it was run: as §2
# Human betaherpesvirus 5 [12] = assay: Antiviral activity against human cytomegalovirus RC314 harboring UL97 K355M mutant gene infected in HFF after 8 to 10 days by plaque reduction assay; assay type: functional, organism-based; conditions: Human betaherpesvirus 5, RC314; how it was run: as §2
# Human betaherpesvirus 5 [13] = assay: Antiviral activity against human cytomegalovirus AD169 infected in HFF after 8 to 10 days by plaque reduction assay; assay type: functional, organism-based; conditions: Human betaherpesvirus 5, AD169
# How it was run: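 Plaque reduction on confluent HFF monolayers in triplicate wells: 1 h adsorption, then six serial compound dilutions (top 100 μM) in MEM with 2% FBS, no immunoglobulin. Incubation was 8 days for HCMV and 10 days for VZV. Plaques were stained with 0.017% neutral red in PBS and counted microscopically. EC50 was interpolated at 50% plaque reduction.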
# Human gammaherpesvirus 8 = assay: Antiviral activity against Human herpesvirus 8 infected in human BCBL1 cells assessed as decrease in viral DNA accumulation after 7 days; assay type: functional, organism-based; conditions: Human gammaherpesvirus 8, BCBL1, 168 h
# How it was run: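 BCBL1 cells in RPMI 1640 with 10% FBS were induced to lytic replication with phorbol 12-myristate 13-acetate (100 ng/ml final). Compound was tested in triplicate wells up to 100 μM for 7 days at 37°C. Total DNA was purified and viral DNA quantified by TaqMan qPCR. EC50 is the concentration giving 50% reduction of DNA accumulation.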
# [14] = Antiviral activity against Human herpesvirus 6 GS infected in human HSB2 cells assessed as decrease in viral DNA accumulation after 7 days; assay type: functional, cell-based, Human herpesvirus 6 (strain GS); conditions: Human betaherpesvirus 6A, HSB2, 168 h
# How it was run: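 HSB-2 cells (2 × 10^4/well) in RPMI 1640 with 10% FBS were infected with HHV-6A strain GS, with compound dilutions in triplicate wells, at 37°C for 7 days. Total DNA was denatured and immobilized on nylon. Viral DNA accumulation was measured by digoxigenin-labeled DNA probe hybridization and anti-hapten antibody detection.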
# Human betaherpesvirus 5 [15] = assay: Antiviral activity against human cytomegalovirus AD169 infected in HFF assessed as decrease in viral DNA accumulation after 8 to 10 days; assay type: functional, organism-based; conditions: Human betaherpesvirus 5, AD169
# Human gammaherpesvirus 4 = assay: Antiviral activity against Epstein-Barr virus infected in human Akata cells assessed as decrease in viral DNA accumulation after 72 hrs; assay type: functional, organism-based; conditions: human gammaherpesvirus 4, Akata
# How it was run: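 Latent Akata cells in RPMI 1640 with 10% FBS were induced to productive infection with 50 μg/ml goat anti-human IgG, 4 × 10^4 cells per well, with compound at 100–0.032 μM. After 72 h, NaOH/NaCl denaturation was followed by nylon membrane blotting. Viral DNA was quantified by digoxigenin-labeled probe hybridization and anti-hapten antibody detection.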
# Human alphaherpesvirus 3 = assay: Antiviral activity against VZV Ellan infected in HFF assessed as decrease in viral DNA accumulation after 8 to 10 days; assay type: functional, organism-based; conditions: Human alphaherpesvirus 3, Ellan
# Human alphaherpesvirus 2 [16] = assay: Antiviral activity against HSV2 MS infected in HFF assessed as decrease in viral DNA accumulation after 3 days; assay type: functional, organism-based; conditions: Human alphaherpesvirus 2, MS, 72 h
# Human alphaherpesvirus 1 [17] = assay: Antiviral activity against HSV1 E377 infected in HFF assessed as decrease in viral DNA accumulation after 3 days; assay type: functional, organism-based; conditions: Human alphaherpesvirus 1, E377, 72 h
# Human alphaherpesvirus 1 [18] = assay: Antiviral activity against HSV1 E377 infected in HFF after 3 days by plaque reduction assay; assay type: functional, organism-based; conditions: Human alphaherpesvirus 1, E377, 72 h; how it was run: as §1
# Human alphaherpesvirus 1 [19] = assay: Antiviral activity against HSV1 PAA5 harboring polymerase R842S mutant gene infected in HFF after 3 days by plaque reduction assay; assay type: functional, organism-based; conditions: Human alphaherpesvirus 1, PAA5, 72 h; how it was run: as §1
# Human alphaherpesvirus 2 [20] = assay: Antiviral activity against HSV2 AG-3 harboring TK Q105P mutant gene infected in HFF after 3 days by plaque reduction assay; assay type: functional, organism-based; conditions: Human alphaherpesvirus 2, AG-3, 72 h; how it was run: as §1
# Human alphaherpesvirus 1 [21] = assay: Antiviral activity against HSV1 SC16-S1 harboring TK A265T/C336Y mutant gene infected in HFF after 3 days by plaque reduction assay; assay type: functional, organism-based; conditions: Human alphaherpesvirus 1, SC16-S1, 72 h; how it was run: as §1
# Human alphaherpesvirus 1 [22] = assay: Antiviral activity against HSV1 DM2.1 harboring frameshift mutation in TK infected in HFF after 3 days by plaque reduction assay; assay type: functional, organism-based; conditions: Human alphaherpesvirus 1, DM2.1, 72 h; how it was run: as §1
# Human alphaherpesvirus 1 [23] = assay: Antiviral activity against HSV1 B-2006 harboring frameshift mutation at Q185 in TK infected in HFF after 3 days by plaque reduction assay; assay type: functional, organism-based; conditions: Human alphaherpesvirus 1, B-2006, 72 h; how it was run: as §1
# Human alphaherpesvirus 2 [24] = assay: Antiviral activity against HSV2 12247 harboring TK C337Y mutant gene infected in HFF after 3 days by plaque reduction assay; assay type: functional, organism-based; conditions: Human alphaherpesvirus 2, 12247, 72 h; how it was run: as §1
# Human alphaherpesvirus 2 [25] = assay: Antiviral activity against HSV2 11680 harboring TK R223H mutant gene infected in HFF after 3 days by plaque reduction assay; assay type: functional, organism-based; conditions: Human alphaherpesvirus 2, 11680, 72 h; how it was run: as §1
# Human alphaherpesvirus 2 [26] = assay: Antiviral activity against HSV2 13077 harboring TK R223H mutant gene infected in HFF after 3 days by plaque reduction assay; assay type: functional, organism-based; conditions: Human alphaherpesvirus 2, 13077, 72 h; how it was run: as §1
SMILES,EC50 (Human alphaherpesvirus 2 [1]),EC50 (Human alphaherpesvirus 2 [2]),EC50 (Human alphaherpesvirus 2 [3]),Ratio EC50 (Human alphaherpesvirus 2 [4]),CC50 at 72 h [5],Ratio CC50/EC50 [6],IC50 (HFF),also measured
O=c1[nH]c(=O)n([C@H]2C[C@H](O)[C@@H](CO)O2)cc1I [IDOXURIDINE],> 100 µM,2.4 µM,78 µM,42,–,–,–,–
Cc1cn([C@H]2C[C@H](O)[C@@H](CO)S2)c(=O)[nH]c1=O [4'-THIOTHYMIDINE],–,0.2 µM,–,–,> 100 µM,> 500,< 0.03 µM,–
Nc1nc2c(ncn2COC(CO)CO)c(=O)[nH]1 [GANCICLOVIR],–,–,–,–,–,–,–,EC50 (Human betaherpesvirus 5 [7]): 7.2 µM; EC50 (Human betaherpesvirus 5 [8]): 53 µM; EC50 (Human betaherpesvirus 5 [9]): 15 µM; EC50 (Human betaherpesvirus 5 [10]): 9.8 µM; EC50 (Human betaherpesvirus 5 [11]): 230 µM; EC50 (Human betaherpesvirus 5 [12]): 44 µM; EC50 (Human betaherpesvirus 5 [13]): 3.3 µM
Nc1ccn(C[C@@H](CO)OCP(=O)(O)O)c(=O)n1.O.O [CIDOFOVIR],4.7 µM,9.5 µM,1.2 µM,1.3,> 100 µM,–,–,EC50 (Human gammaherpesvirus 8): 0.064 µM; EC50 [14]: 2.7 µM; EC50 (Human betaherpesvirus 5 [15]): 0.4 µM; EC50 (Human gammaherpesvirus 4): 0.48 µM; EC50 (Human alphaherpesvirus 3): 0.5 µM; EC50 (Human alphaherpesvirus 2 [16]): 5.1 µM; EC50 (Human alphaherpesvirus 1 [17]): 5.5 µM
O=C(O)P(=O)(O)O [FOSCARNET],403 µM,670 µM,389 µM,0.66,–,–,–,–
O=c1[nH]c(=O)n([C@H]2C[C@H](O)[C@@H](CO)S2)cc1C(F)(F)F,–,0.3 µM,–,–,> 100 µM,> 330,0.1 µM,–
Nc1nc2c(ncn2COCCO)c(=O)[nH]1 [ACYCLOVIR],> 440 µM,3 µM,> 100 µM,>100,> 444 µM,–,> 444 µM,EC50 (Human alphaherpesvirus 1 [18]): 0.08 µM; EC50 (Human alphaherpesvirus 1 [19]): 0.011 µM; EC50 (Human alphaherpesvirus 2 [20]): 4.7 µM; EC50 (Human alphaherpesvirus 1 [21]): 0.6 µM; EC50 (Human alphaherpesvirus 1 [22]): 12 µM; EC50 (Human alphaherpesvirus 1 [23]): 4.4 µM; EC50 (Human alphaherpesvirus 2 [24]): 9.6 µM; EC50 (Human alphaherpesvirus 2 [25]): 6.6 µM; EC50 (Human alphaherpesvirus 2 [26]): 4.9 µM
Nc1ccn([C@@H]2S[C@H](CO)[C@@H](O)[C@@H]2O)c(=O)n1 [THIARABINE],–,0.9 µM,–,–,> 100 µM,> 110,–,–
O=c1[nH]c(=O)n([C@H]2C[C@H](O)[C@@H](CO)S2)cc1Br,–,4.8 µM,–,–,> 100 µM,> 21,–,–
Nc1nc(=O)n([C@H]2C[C@H](O)[C@@H](CO)S2)cc1Br,–,15 µM,–,–,> 100 µM,> 6.7,> 100 µM,–
